ALR H2O2 inh: inhibitors of human sulfhydryl oxidase ALR; P55789; purified ALR, DTT oxidation, H2O2 HRP-luminol luminescence; inhibition, % (concentration not given with the values); 290,000 tested, 3.8% active; AID 485317;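 active means mean replicate inhibition above about 79%, with every replicate also reaching it, limit read from the data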
UCH37 DUB inh: inhibitors of human deubiquitinating enzyme UCH37 | Q9Y5K5 | purified proteasome/UCH37, Ub-AMC cleavage fluorescence | inhibition, % (test concentration not listed) | 330,000 tested, 0.33% active | AID 588478;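 active means mean inhibition over replicate wells above about 20%, limit read from the data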;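 further: 0% = compound-free wells with enzyme and 100% = wells lacking proteasome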
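Signal – fluorescence, ex 355 nm, em 460 nm · System – Proteasome-bound UCH37 · Input – 0.15 nM proteasome as dispensed · Timing – 30 min preincubation with enzyme, 25 min cleavage at room temperature · Read-out basis – percent inhibition of cleavage signal versus uninhibited and no-proteasome wells · Medium – Tris-HCl pH 7.4 with ATP-MgCl2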
HDAC3 inh: blocks human histone deacetylase 3; 320,000 tested, 0.15% active; inhibition, % at 8.3 µM; recombinant HDAC3, fluorogenic peptide/trypsin coupled, fluorescence; AID 2718; O15379; in the data active means inhibition above about 26%, passing the limit was not always enough
Target sequence (O15379 whole entry, looked up): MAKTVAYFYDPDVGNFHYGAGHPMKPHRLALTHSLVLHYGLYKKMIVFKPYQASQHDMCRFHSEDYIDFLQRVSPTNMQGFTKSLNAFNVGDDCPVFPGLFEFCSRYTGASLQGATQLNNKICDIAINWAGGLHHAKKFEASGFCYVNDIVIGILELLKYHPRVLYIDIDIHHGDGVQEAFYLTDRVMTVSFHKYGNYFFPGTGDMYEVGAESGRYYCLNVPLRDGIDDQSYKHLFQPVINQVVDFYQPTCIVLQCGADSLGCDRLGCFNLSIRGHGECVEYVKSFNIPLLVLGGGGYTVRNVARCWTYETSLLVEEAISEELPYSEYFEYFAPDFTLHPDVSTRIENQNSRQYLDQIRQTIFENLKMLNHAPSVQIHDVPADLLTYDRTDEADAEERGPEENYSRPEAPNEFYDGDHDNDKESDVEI
FAS TE block: inhibitors of human fatty acid synthase thioesterase domain | recombinant FAS-TE, OMFH fluorogenic substrate, fluorescence endpoint | 360,000 tested, 0.67% active | inhibition, % at 15 µM | P49327;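 active means compounds whose normalised, plate-corrected inhibition of enzyme fluorescence in the single-dose primary screen is 50% or more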;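 further: 0% = DMSO with enzyme and 100% = substrate without enzyme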
PfM18AAP inh: PfM18AAP enzyme inhibition. recombinant PfM18AAP, H-Glu-NHMec fluorogenic cleavage. inhibition, % at 7.35 µM. 290,000 tested, 1.2% active;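 active means inhibition above the campaign mean inhibition over all tested compounds plus 3 SD, cut at about 28% in these data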;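 further: 0% = plate median of test compound wells and 100% = 2 mM ZnCl2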
Rtt109 Vps75: inhibitors of Candida albicans Rtt109/Vps75 histone acetyltransferase; 330,000 tested, 0.16% active; inhibition, % at 34.9 µM; AID 540336; purified Rtt109/Vps75, ThioGlo CoA-SH fluorescence, 4 h;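 active means inhibition of at least 50% in every replicate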
* marks the source's active call; other numbers are inactive results. Only some compounds are listed: those with a hit (about 4.6% of all), similar ones and a draw of the others.

Cc1c(NC(=O)CN2c3ccccc3CC2C)c(=O)n(-c2ccccc2)n1C (centres undefined) was read as ALR H2O2 inh 96.9*, UCH37 DUB inh 5.5, HDAC3 inh 9.4, FAS TE block -2.7, PfM18AAP inh 3.0 and Rtt109 Vps75 -33.4.
CCNC(=S)NN=Cc1cc(Br)cc(Br)c1OC was read as UCH37 DUB inh 3.9.
`CCN(CC)S(=O)(=O)c1cccc(C(=O)NN=Cc2ccc([N+](=O)[O-])o2)c1` gave UCH37 DUB inh 3.4.
C/C(C=Nn1c(COc2ccccc2)n[nH]c1=S)=C\c1ccco1 was read as UCH37 DUB inh 2.5.
`CC(C)n1c(NCc2ccccc2O)nc2ccccc21` gave ALR H2O2 inh 97.7*, UCH37 DUB inh 2.5, HDAC3 inh 6.8, FAS TE block 3.2, PfM18AAP inh 2.3 and Rtt109 Vps75 -1.0.
For COc1cc(/C=C2\C(=O)N(c3ccc(NC(C)=O)cc3)N=C2c2ccccc2)ccc1O the results were ALR H2O2 inh 94.7*, UCH37 DUB inh 2.9, HDAC3 inh 5.9, FAS TE block -2.5, PfM18AAP inh 3.0 and Rtt109 Vps75 12.5.
For Cc1ccc2nc(-c3ccccn3)c(NC3CCCC3)n2c1 the results were ALR H2O2 inh 98.8*, UCH37 DUB inh -1.2, HDAC3 inh 1.5, FAS TE block 5.3, PfM18AAP inh 2.8 and Rtt109 Vps75 2.7.
COc1ccc(N(C(C)C(=O)NN=C(C)C(C)(C)C)S(C)(=O)=O)cc1 (centres undefined) was read as UCH37 DUB inh 0.7.
Screening CCCc1cn(S(=O)(=O)c2ccc(OC)cc2OC)nc1N returned ALR H2O2 inh 98.0*, UCH37 DUB inh -0.2, HDAC3 inh -1.2, FAS TE block 0.3, PfM18AAP inh -6.5 and Rtt109 Vps75 18.6.
Screening COc1ccc(-n2c(COc3cccc4ccccc34)nnc2SCC#N)cc1 returned ALR H2O2 inh -4.7, UCH37 DUB inh 2.3, HDAC3 inh 7.4, FAS TE block 0.5, PfM18AAP inh 29.2* and Rtt109 Vps75 5.0.
For CC(=NNC(=O)c1nnn(-c2nonc2N)c1CSc1ccccc1)c1ccco1 the results were UCH37 DUB inh 3.8.
Screening CCC1CCCCN1S(=O)(=O)c1ccc(C(=O)Nc2nnc(-c3cccs3)o2)cc1 (centres undefined) returned ALR H2O2 inh 97.9*, UCH37 DUB inh 2.4, HDAC3 inh -5.8, FAS TE block 2.6, PfM18AAP inh -4.1 and Rtt109 Vps75 -6.4.
Screening Oc1ccc(C=NN(Cc2ccccc2)c2ccccc2)c(O)c1O returned UCH37 DUB inh 2.2.
O=C(O)c1ccc(C=NN2CCN(c3ccccc3)CC2)cc1 was read as UCH37 DUB inh 1.5.
`Cc1c(C(=O)NC2CC2)oc2ccccc12` gave ALR H2O2 inh -2.4, UCH37 DUB inh 0.5, HDAC3 inh -0.3, FAS TE block -6.6 and Rtt109 Vps75 -5.1.
Screening CCOc1cc(/C=N/NC(=O)c2cccc(S(=O)(=O)N3CCCC3)c2)ccc1OCC(=O)N(C)C returned ALR H2O2 inh -8.9, HDAC3 inh -0.1, FAS TE block -4.4 and Rtt109 Vps75 -1.5.
COc1ccccc1NCCC(=O)O was read as UCH37 DUB inh 0.2, FAS TE block -3.7, PfM18AAP inh 11.5 and Rtt109 Vps75 -8.0.
For CCCCN1CC(O)=C(c2nc(-c3ccc(Cl)cc3)cs2)C1=N the results were ALR H2O2 inh -6.8, UCH37 DUB inh 2.4, HDAC3 inh 3.2, FAS TE block 1.0, PfM18AAP inh -3.7 and Rtt109 Vps75 5.9.
Screening COc1ccc(N2CCN(C(=O)c3ccc(CS(=O)c4cccc(C)c4)o3)CC2)cc1 (centres undefined) returned ALR H2O2 inh 98.8*, UCH37 DUB inh 0.0, HDAC3 inh 7.2, FAS TE block -3.6, PfM18AAP inh -0.8 and Rtt109 Vps75 2.2.
`CCC(=O)Nc1ccc(C(=O)NCCCn2ccnc2)cc1` gave ALR H2O2 inh 99.6*, UCH37 DUB inh -4.1, HDAC3 inh -2.6, FAS TE block -11.1 and PfM18AAP inh -17.2.
Screening Cc1ccc(S(=O)(=O)CCc2nnc(NC(=O)C3CCCCC3)s2)cc1 returned ALR H2O2 inh -2.5, UCH37 DUB inh 4.3, HDAC3 inh -3.3, FAS TE block 0.4, PfM18AAP inh -2.2 and Rtt109 Vps75 -15.2.
Screening CC(=O)N(C)C1=C(O)c2ccccc2C(=O)C1=O returned ALR H2O2 inh -15.4, UCH37 DUB inh 8.6, HDAC3 inh 4.1, FAS TE block -3.9, PfM18AAP inh 11.7 and Rtt109 Vps75 7.3.
